Reference: PMC3049929 (Journal of medicinal chemistry, 2008)

Key:
[1] = test system: P. falciparum 3D7 (chloroquine-sensitive); assay type: cell-based; details: Plasmodium falciparum, 3D7, Erythrocyte, 48 h, read-out: ED50 (nM) 3D7
Procedure, shortened: (§1)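 Parasites cultured in type A+ human erythrocytes (2% hematocrit) in RPMI-1640 with 20% heat-inactivated type A+ human plasma, under 5% CO2/5% O2/90% N2. Test compound in DMSO added to culture at 0.5% parasitemia and 0.5% hematocrit. Incubated 37 °C for 48 h, then [8-3H]hypoxanthine (0.3 µCi) added for a further 24 h. Cells harvested to filter mats and counted by β-scintillation. Uninfected-erythrocyte background subtracted; DMSO-only wells taken as 100% growth. ED50 from linear regression of incorporation vs concentration.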

[2] = test system: P. falciparum K1 (chloroquine-resistant, pyrimethamine-resistant); assay type: cell-based; details: Plasmodium falciparum, K1, Erythrocyte, 48 h, read-out: ED50 (nM) K1
Procedure, shortened: as §1

Compound | IC50 [1] | IC50 [2]
Cn1cnc(S(=O)(=O)N(Cc2ccccc2)[C@@H]2CCC[C@@H]2N(Cc2cncn2C)c2ccc(C#N)cc2)c1 (racemic) [6a, (±)-[N-Benzyl-N-{cis-2-[(4-cyanophenyl)(3-methyl-3H-imidazol-4-ylmethyl)amino]cyclopentyl}]-1-methyl-1H-imidazole-4-sulfonamide] | > 5000 nM | 2400 nM
Cc1ccccc1CN([C@@H]1CCC[C@@H]1N(Cc1cncn1C)c1ccc(C#N)cc1)S(=O)(=O)c1cn(C)cn1 (racemic) [6b, (±)-[N-(2-Methylbenzyl)-N-{cis-2-[(4-cyanophenyl)(3-methyl-3H-imidazol-4-ylmethyl)amino]cyclopentyl}]-1-methyl-1H-imidazole-4-sulfonamide] | 2800 nM | 2800 nM
Cn1cnc(S(=O)(=O)N(Cc2ccsc2)[C@@H]2CCC[C@@H]2N(Cc2cncn2C)c2ccc(C#N)cc2)c1 (racemic) [6c, (±)-[N-(Thiophen-3-ylmethyl)-N-{cis-2-[(4-cyanophenyl)(3-methyl-3H-imidazol-4-ylmethyl)amino]cyclopentyl}]-1-methyl-1H-imidazole-4-sulfonamide] | > 5000 nM | 4200 nM
Cn1cnc(S(=O)(=O)N(CC2CCN(c3ncccn3)CC2)[C@@H]2CCC[C@@H]2N(Cc2cncn2C)c2ccc(C#N)cc2)c1 (racemic) [6e, (±)-[N-{N-(2-Pyrimidinyl)-piperidin-4-ylmethyl}-N-{cis-2-[(4-cyanophenyl)(3-methyl-3H-imidazol-4-ylmethyl)amino]cyclopentyl}]-1-methyl-1H-imidazole-4-sulfonamide] | 3000 nM | 2500 nM
Cn1cnc(S(=O)(=O)N(Cc2ccccc2)[C@H]2CCC[C@@H]2N(Cc2cncn2C)c2ccc(C#N)cc2)c1 (racemic) [7a, (±)-[N-Benzyl-N-{trans-2-[(4-cyanophenyl)(3-methyl-3H-imidazol-4-ylmethyl)amino]cyclopentyl}]-1-methyl-1H-imidazole-4-sulfonamide] | 3100 nM | 
Cn1cnc(S(=O)(=O)N(CC2CCN(C(=O)OC(C)(C)C)CC2)[C@H]2CC[C@@H](N(Cc3cncn3C)c3ccc(C#N)cc3)C2)c1 (racemic) [8d, (±)-[N-(N-tert-Butoxycarbonylpiperidin-4-ylmethyl)-N-{cis-3-[(4-cyanophenyl)-(3-methyl-3H-imidazol-4-ylmethyl)amino]cyclopentyl}]-1-methyl-1H-imidazole-4-sulfonamide] | 300 nM | 
Cn1cnc(S(=O)(=O)N(Cc2ccccc2)[C@@H]2CC[C@@H](N(Cc3cncn3C)c3ccc(C#N)cc3)C2)c1 (racemic) [9a, (±)-[N-Benzyl-N-{trans-3-[(4-cyanophenyl)(3-methyl-3H-imidazol-4-ylmethyl)amino]cyclopentyl}]-1-methyl-1H-imidazole-4-sulfonamide] | 340 nM | 
Cn1cnc(S(=O)(=O)N(CCCN(Cc2cncn2C)c2ccc(C#N)cc2)Cc2ccccc2)c1 [2a, [N-Benzyl-N-3-{(4-cyanophenyl)(3-methyl-3H-imidazol-4-ylmethyl)amino}propyl]-1-methyl-1H-imidazole-4-sulfonamide] | 3100 nM | 
Cn1cnc(S(=O)(=O)N(CCCN(Cc2cncn2C)c2ccc(C#N)cc2)CC2CCN(c3ncccn3)CC2)c1 [2e, [N-{N-(2-Pyrimidinyl)-piperidin-4-ylmethyl}-N-3-{(4-cyanophenyl)(3-methyl-3H-imidazol-4-ylmethyl)amino}propyl]-1-methyl-1H-imidazole-4-sulfonamide] | 1300 nM | 
Cn1cnc(S(=O)(=O)N(Cc2ccccc2)[C@H]2CC[C@H](N(Cc3cncn3C)c3ccc(C#N)cc3)CC2)c1 [11a, (±)-[N-Benzyl-N-{trans-4-[(4-cyanophenyl)(3-methyl-3H-imidazol-4-ylmethyl)amino]cyclohexyl}]-1-methyl-1H-imidazole-4-sulfonamide] |  | 1800 nM
